# High-throughput results (PubChem BioAssay)
# HSP90 inh = inhibitors of HSP90 luciferase refolding in rabbit reticulocyte lysate. luciferase refolding luminescence, 3 h. inhibition, % at 5.6 µM. 290,000 compounds, 0.91% hits. AID 1789;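 active = inhibition above the screen-wide mean plus 3 SD, computed separately per campaign, cut at about 16% in these data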;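 note: 0% = DMSO wells and 100% = 60 µM geldanamycin wells; inhibitors lower the luminescence because luciferase stays unfolded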
# SENP1 inh = SENP1 (human) catalytic domain inhibition; recombinant SENP1 catalytic domain, CyPet-SUMO1-YPet FRET cleavage; AID 624204; inhibition, % at 10 µM; 360,000 compounds, 0.21% hits; Q9P0U3;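 active = inhibition at least 30% at 10 µM, raw YFP signal under a set limit, fluorescence ratio 0.5 to 1.5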;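 note: 0% = enzyme with DMSO and 100% = no enzyme wells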
# Target sequence (Q9P0U3 419-644 limits assumed): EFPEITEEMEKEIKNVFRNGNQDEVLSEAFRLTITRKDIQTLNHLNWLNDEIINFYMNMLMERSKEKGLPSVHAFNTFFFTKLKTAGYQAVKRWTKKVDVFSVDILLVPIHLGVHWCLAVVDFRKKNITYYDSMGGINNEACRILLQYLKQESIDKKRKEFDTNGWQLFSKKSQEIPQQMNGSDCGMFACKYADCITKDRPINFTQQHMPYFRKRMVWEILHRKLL
#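 material = recombinant human SENP1 catalytic domain, His6-tagged | quantity = 20 pM enzyme | reagent = 25 nM SUMO1 FRET substrate | compound dosing = 10 µM single point, 0.5% DMSO | timing = 50 min enzyme reaction, room temperature, light-protected | detection = FRET, CFP and YFP emission | control set = no-enzyme low, enzyme-DMSO high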
# SENP6 inh = SENP6 protease inhibition; AID 2599; Q9GZR1; 330,000 compounds, 1.8% hits; Recombinant SENP6 catalytic domain, aminoluciferin luminescence; inhibition, % at 10 µM;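 active = inhibition above about 50% at the single tested dose, limit read from the data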;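 note: plate controls were DMSO wells with enzyme for no effect and DMSO wells lacking enzyme for full effect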
# SENP8 block-1 = inhibitors of human SENP8 protease; AID 2540; Q96LD8; 330,000 compounds, 1.2% hits; inhibition, % at 10 µM; purified SENP8, Z-RLRGG-aminoluciferin cleavage, luminescence; in the data active = inhibition above about 50%
# SENP8 block-2 = inhibitors of human SENP8 protease; AID 602440; inhibition, % at 20 µM; Q96LD8; recombinant SENP8, Nedd8 substrate fluorescence; 360,000 compounds, 0.64% hits; in the data active = inhibition mostly above about 40%, no sharp cut-off; inactive = mostly below about 27%
# SENP7 inh = blocks the human protease SENP7; Q9BQF6; inhibition, % at 5 µM; 330,000 compounds, 1.5% hits; recombinant SENP7, Z-RLRGG-aminoluciferin luminescence, 40 min; AID 434973;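 active = inhibition above about 50% at the single test dose, limit read from the data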;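 note: plate controls were DMSO with enzyme for no effect and no enzyme buffer wells for full effect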
# Target sequence (Q9BQF6 706-1050 limits assumed): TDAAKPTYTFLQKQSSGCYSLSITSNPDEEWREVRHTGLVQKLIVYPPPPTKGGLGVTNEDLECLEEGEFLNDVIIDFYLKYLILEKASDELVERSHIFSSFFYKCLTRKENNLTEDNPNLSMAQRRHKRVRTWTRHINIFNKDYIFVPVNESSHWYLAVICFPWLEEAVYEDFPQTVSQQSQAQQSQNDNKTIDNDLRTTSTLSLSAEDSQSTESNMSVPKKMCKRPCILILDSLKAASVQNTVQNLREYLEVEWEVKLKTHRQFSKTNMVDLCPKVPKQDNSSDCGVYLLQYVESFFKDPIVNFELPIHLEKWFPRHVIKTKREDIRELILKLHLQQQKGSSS
# SENP8 conf = confirmation of human SENP8 protease inhibitors; Recombinant SENP8, Z-RLRGG-aminoluciferin luminescence, 60 min; shares compounds with SENP7 inh; 6,200 compounds, 40% hits; inhibition, % at 12.5 µM; AID 488912;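 active = mean inhibition across replicates above about 50%, limit read from the data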
# SENP6 confirm = confirmation of human SENP6 protease inhibitors; recombinant SENP6, Z-RLRGG-aminoluciferin luminescence; 6,200 compounds, 58% hits; inhibition, % at 12.5 µM; shares compounds with SENP7 inh
# SENP7 conf = confirmation of human SENP7 protease inhibitors; shares compounds with SENP7 inh; recombinant SENP7, Z-RLRGG-aminoluciferin luminescence, 40 min; inhibition, % at 12.5 µM; 6,200 compounds, 69% hits; AID 488917
# Casp3 select = caspase-3 inhibition (SENP selectivity assay); shares compounds with SENP7 inh; purified caspase-3, Z-DEVD-aminoluciferin luminescence, 60 min; inhibition, % at 12.5 µM; 6,200 compounds, 60% hits; AID 488918;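 active = mean inhibition above about 50%, limit read from the data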;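 note: plate controls were enzyme with DMSO for no effect and wells without caspase-3 for full effect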
# Luc interf = counter-screen for SENP inhibitors: luminescence interference; 6,200 compounds, 39% hits; AID 488919; inhibition, % at 12.5 µM; shares compounds with SENP7 inh; Pre-incubated SENP8/Z-RLRGG-aminoluciferin, luciferase luminescence interference;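 active = mean inhibition above about 50% when retested at one dose, limit read from the data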;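 note: plate controls were DMSO wells with completed reaction for no effect and substrate without enzyme for full effect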
# An asterisk follows results filed as active; . = no result shown. This is a sample that favours compounds with a hit; in the whole collection about 2.9% have one here.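 Rule for the calls, unless noted: active = mean inhibition above about 50% in the one-dose retest (limit read from the data); inactive = the rest.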
SMILES,HSP90 inh,SENP1 inh,SENP6 inh,SENP8 block-1,SENP8 block-2,SENP7 inh,SENP8 conf,SENP6 confirm,SENP7 conf,Casp3 select,Luc interf
O=c1cc(-c2ccccc2)[nH]n1-c1ccc([N+](=O)[O-])cc1,-3,-1,84*,79*,40,25,86*,93*,100*,90*,71*
O=[N+]([O-])c1ccc(O)c(/C=N/Nc2ncnc3c2cnn3-c2ccccc2)c1,-2,-54,90*,93*,14,93*,87*,91*,100*,43,3
O=C(NNS(=O)(=O)c1ccccc1)c1ccc([N+](=O)[O-])cc1,-5,2,-3,-10,14,68*,8,9,11,4,-3
CNC(C)C#Cc1ccc2c(=O)c3c(OC)cccc3oc2c1 (stereo not given),-2,.,-3,-19,.,-8,.,.,.,.,.
COc1ccccc1-n1cc2ccc([N+](=O)[O-])cc2n1,.,1,31,12,28,9,.,.,.,.,.
COc1ccc(/C=N/N2C(=O)c3ccccc3C2=O)cc1,2,0,88*,79*,7,87*,3,74*,70*,85*,25
Cc1ccccc1-c1nc2sc3c(c2c(=O)o1)CCC3,1,-28,88*,83*,-54,79*,9,8,53*,38,7
Cc1nn(C)c(C(=O)N2CCOCC2)c1Cl,-6,2,11,3,21,-4,.,.,.,.,.
CC1=NN(C(N)=S)C(=O)C1N=Nc1cccc(Cl)c1C (stereo not given),4,2,94*,85*,15,59*,95*,94*,100*,88*,83*
COC(=O)c1ccc(COc2cc([N+](=O)[O-])cc3cccnc23)o1,2,-4,-20,1,7,6,.,.,.,.,.
Cc1ccc(C)c(-c2nc3cc(N)ccc3o2)c1,1,-60,55*,30,-413,17,27,27,69*,26,50*
NC(=O)CC(NC(=O)c1ccccc1)c1ccc(NCc2ccc(F)c(F)c2)c([N+](=O)[O-])c1 (stereo not given),-1,4,-13,4,23,-3,.,.,.,.,.
O=C(Nc1ncc([N+](=O)[O-])s1)c1ccco1,0,-39,92*,91*,16,92*,93*,93*,102*,98*,66*
O=C1Nc2ccccc2C(=O)N2C[C@@H](O)C[C@H]12,-2,0,-4,-3,-32,-3,.,.,.,.,.
COc1ccc(NC(=O)C=C(C)C)cc1Cl,0,0,94*,93*,12,4,4,94*,100*,96*,94*
COC(=O)CSc1nnc(C2COc3ccccc3O2)n1-c1ccccc1 (stereo not given),4,1,-4,-1,10,76*,-8,-1,-5,-3,-5
Cc1ccc(NC(=O)Nc2cccc(F)c2)nc1,-3,0,52*,12,7,53*,5,26,36,38,12
COc1ccc(N2CCN(C(=O)c3cccc(NC(=O)c4ccco4)c3)CC2)cc1,-1,2,9,2,6,-7,.,.,.,.,.
CC(C)CCOCC(=O)Nc1cccc(C(=O)O)c1,14,0,58*,9,7,41,38,35,73*,18,62*
CCOC(=O)CSC1=NC(=O)/C(=C\c2ccc(OC(C)=O)cc2)S1,2,-3,72*,47,22,78*,57*,52*,73*,41,77*
N/C(=N\OC(=O)c1ccc(Cl)cc1)c1cccnc1,0,7,72*,36,24,67*,62*,59*,86*,83*,66*
Cc1c(C(=O)NCc2ccccc2)sc(=O)n1Cc1ccccc1F,.,-2,.,.,0,.,.,.,.,.,.
O=C(CC1C(=O)NCCN1C1CCCC1)NCc1cccc(OC(F)(F)F)c1 (stereo not given),-1,0,-3,4,1,-5,.,.,.,.,.
CN(C)C1(CNC(=S)Nc2ccccc2C(F)(F)F)CCCCC1,2,2,6,-9,1,-1,.,.,.,.,.
COc1cccc(COc2ccc3c(C)cc(=O)oc3c2)c1,2,3,77*,68*,-116,71*,4,75*,90*,65*,62*
SMILES,HSP90 inh,SENP1 inh,SENP6 inh,SENP8 block-1,SENP8 block-2,SENP7 inh,SENP8 conf,SENP6 confirm,SENP7 conf,Casp3 select,Luc interf
CC(C)c1ccc(/C=C/C(=O)Nc2nncs2)cc1,4,0,84*,73*,-31,90*,33,54*,82*,63*,17
O=[N+]([O-])c1ccccc1-c1nc(-c2ccc(Br)o2)no1,6,-1,38,15,-5,21,.,.,.,.,.
Cc1ccc(NC(=O)c2onc(C)c2Cl)cc1,0,1,-7,-21,18,-8,.,.,.,.,.
CCOC(=O)c1cccc(NC(=O)CSc2nnc(-c3ccncc3)n2CCCOC)c1,3,0,-20,-8,-1,99*,-12,-5,-5,2,3
N/C(=N\OC(=O)C1CCCCC1)c1cccc(Br)c1,-2,1,69*,27,11,48,45,46,80*,69*,51*
O=C1c2cccc(O)c2C(=O)c2c(O)cc(CO)cc21,.,.,28,10,.,2,.,.,.,.,.
CC(C)C(NS(=O)(=O)c1ccccc1)C(=O)OCc1cc([N+](=O)[O-])cc2c1OCOC2 (stereo not given),3,1,.,.,6,.,.,.,.,.,.
NS(=O)(=O)c1cccc(NC(=O)COC(=O)Cn2cc(C(F)(F)F)ccc2=O)c1,.,3,-13,2,7,2,.,.,.,.,.
COCCn1c(C)cc(C(=O)COC(=O)c2ccc(Br)o2)c1C,4,2,51*,35,4,41,44,40,80*,73*,64*
COc1ccc(C(=O)Nc2c(Cl)cc(Cl)cc2C(=O)N2CCOCC2)cc1,3,0,-5,5,19,0,.,.,.,.,.
CC1CCN(CC(=O)Nc2ccc(Br)cc2[N+](=O)[O-])CC1,-1,2,12,-1,16,1,.,.,.,.,.
